Measured values published in ChEMBL document CHEMBL3232748, “Effect of the 3- and 4-methyl groups on the opioid receptor properties of N-substituted trans-3,4-dimethyl-4-(3-hydroxyphenyl)piperidines” (2014).
Activity calls are given as the source filed them. The calls are words filed in the database; no cut-off is given here.

Tests used:
Mus musculus [1] = organism: Mus musculus; assay: Analgesic activity in mouse assessed as antagonism of morphine-induced antinociception by writhing test; format: functional
[2] = target: Mu-type opioid receptor (Homo sapiens) (UniProt P35372); assay: Agonist activity at human mu opioid receptor expressed CHO cells assessed as inhibition of [35S]-GTP[gammaS] binding at 10 uM; format: cell-based
Mu-type opioid receptor (Homo sapiens), sequence (P35372 whole entry): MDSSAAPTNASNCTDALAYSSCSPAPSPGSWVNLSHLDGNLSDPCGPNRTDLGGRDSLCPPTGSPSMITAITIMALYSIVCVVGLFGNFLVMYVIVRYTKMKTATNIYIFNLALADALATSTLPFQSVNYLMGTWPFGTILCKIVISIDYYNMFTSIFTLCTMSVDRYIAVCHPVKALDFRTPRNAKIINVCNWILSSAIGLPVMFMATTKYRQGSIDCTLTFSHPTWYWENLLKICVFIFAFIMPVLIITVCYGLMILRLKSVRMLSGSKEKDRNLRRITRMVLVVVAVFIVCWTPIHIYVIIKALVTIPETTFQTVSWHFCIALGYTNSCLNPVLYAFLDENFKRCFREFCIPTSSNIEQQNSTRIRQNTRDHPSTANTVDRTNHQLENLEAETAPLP
Procedure, shortened: (§1)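 Single-point screen at 10 μM for intrinsic agonist activity in a [³⁵S]GTPγS binding assay, using membranes from CHO cells overexpressing the human μ, κ or δ opioid receptor.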

[3] = target: Kappa-type opioid receptor (Homo sapiens) (UniProt P41145); assay: Agonist activity at human kappa opioid receptor expressed CHO cells assessed as inhibition of [35S]-GTP[gammaS] binding at 10 uM; format: functional, cell-based; procedure, shortened: as §1
Kappa-type opioid receptor (Homo sapiens), sequence (P41145 whole entry): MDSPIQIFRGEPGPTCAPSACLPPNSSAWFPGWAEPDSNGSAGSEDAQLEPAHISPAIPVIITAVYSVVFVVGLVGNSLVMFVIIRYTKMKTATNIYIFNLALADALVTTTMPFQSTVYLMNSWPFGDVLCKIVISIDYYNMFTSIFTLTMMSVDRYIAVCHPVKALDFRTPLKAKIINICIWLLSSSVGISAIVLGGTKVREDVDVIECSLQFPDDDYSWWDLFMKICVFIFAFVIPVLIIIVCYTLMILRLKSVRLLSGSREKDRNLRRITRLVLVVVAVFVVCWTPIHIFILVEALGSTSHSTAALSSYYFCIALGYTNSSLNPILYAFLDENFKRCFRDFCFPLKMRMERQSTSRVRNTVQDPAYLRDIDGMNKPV

[4] = target: Delta-type opioid receptor (Homo sapiens) (UniProt P41143); assay: Agonist activity at human delta opioid receptor expressed CHO cells assessed as inhibition of [35S]-GTP[gammaS] binding at 10 uM; format: functional, cell-based; procedure, shortened: as §1
Delta-type opioid receptor (Homo sapiens), sequence (P41143 whole entry): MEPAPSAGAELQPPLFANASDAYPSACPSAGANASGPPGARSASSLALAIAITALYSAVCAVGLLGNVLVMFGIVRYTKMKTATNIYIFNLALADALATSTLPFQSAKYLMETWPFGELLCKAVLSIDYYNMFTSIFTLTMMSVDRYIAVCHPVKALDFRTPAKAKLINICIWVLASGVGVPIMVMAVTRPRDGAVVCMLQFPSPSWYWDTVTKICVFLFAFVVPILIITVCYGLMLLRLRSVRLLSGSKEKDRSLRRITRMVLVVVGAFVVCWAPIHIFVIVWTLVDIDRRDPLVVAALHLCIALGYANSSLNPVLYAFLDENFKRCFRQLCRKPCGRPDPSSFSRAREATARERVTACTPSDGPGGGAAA

[5] = target: Kappa-type opioid receptor (Homo sapiens) (UniProt P41145); assay: Antagonist activity at human kappa opioid receptor expressed CHO cells assessed as inhibition of [35S]-GTP[gammaS] binding at 10 uM; format: functional, cell-based
Procedure, shortened: (§2)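 Antagonism of [³⁵S]GTPγS binding stimulated by DAMGO (μ), DPDPE (δ) or U69,593 (κ) in CHO cells expressing the human receptor, tested at 10 μM.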

[6] = target: Mu-type opioid receptor (Homo sapiens) (UniProt P35372); assay: Antagonist activity at human mu opioid receptor expressed CHO cells assessed as inhibition of [35S]-GTP[gammaS] binding at 10 uM; format: cell-based; procedure, shortened: as §2
Mus musculus [7] = organism: Mus musculus; assay: Analgesic activity in mouse assessed as antagonism of U50488-induced antinociception by writhing test; format: functional
[8] = target: Delta-type opioid receptor (Homo sapiens) (UniProt P41143); assay: Antagonist activity at human delta opioid receptor expressed CHO cells assessed as inhibition of [35S]-GTP[gammaS] binding at 10 uM; format: functional, cell-based; procedure, shortened: as §2
[9] = target: Delta-type opioid receptor (Homo sapiens) (UniProt P41143); assay: Agonist activity at human delta opioid receptor expressed CHO cells assessed as inhibition of [35S]-GTP[gammaS] binding; format: functional, cell-based
Procedure, shortened: (§3)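 Agonist concentration–response in a [³⁵S]GTPγS binding assay at human δ receptor in CHO cells, using eight concentrations chosen to define the upper and lower asymptotes. EC₅₀ and Emax were calculated, with Emax given as a percentage of the maximum for DPDPE run on the same plate. Values are mean ± SE from at least three independent experiments.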

[10] = target: Delta-type opioid receptor (Homo sapiens) (UniProt P41143); assay: Agonist activity at human delta opioid receptor expressed CHO cells assessed as inhibition of [35S]-GTP[gammaS] binding relative to DPDPE maximal response; format: functional, cell-based; procedure, shortened: as §3
Homo sapiens [11] = organism: Homo sapiens; assay: Selectivity, ratio of Ke for human delta opioid receptor to ratio of Ke for human kappa opioid receptor
Procedure, shortened: (§4)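 Agonist-stimulated [³⁵S]GTPγS binding in CHO cells overexpressing the human receptor, stimulated by DAMGO (μ), DPDPE (δ) or U69,593 (κ). Agonist concentration–response curves were run with or without a fixed test concentration, using at least two test concentrations. Ke = [L]/(DR − 1) was calculated only when the agonist EC₅₀ shifted at least 4-fold. Values are mean ± SE from at least three experiments, and selectivity comes from the Ke values.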

Homo sapiens [12] = organism: Homo sapiens; assay: Selectivity, ratio of Ke for human mu opioid receptor to ratio of Ke for human kappa opioid receptor; procedure, shortened: as §4

Structure (SMILES) | Activity [2] | Activity [3] | Activity [4] | Activity [5] | Activity [6] | also measured
C[C@H]1CN(CCCc2ccccc2)CC[C@@]1(C)c1cccc(O)c1 | – | – | – | – | – | AD50 (Mus musculus [1]): 0.28 mg/kg
Oc1cccc(N2CCN(CCCc3ccccc3)CC2)c1 | inactive | inactive | inactive | – | – | –
C[C@H]1CN(CCCc2ccccc2)CCN1c1cccc(O)c1 | inactive | inactive | inactive | – | – | –
CN1CCN(c2cccc(O)c2)CC1 | inactive | inactive | inactive | inactive | – | –
CC1(c2cccc(O)c2)CCN(CCCc2ccccc2)CC1 | – | – | – | inactive | inactive | –
C[C@H]1CN(C)CC[C@@]1(C)c1cccc(O)c1 | inactive | inactive | inactive | – | – | AD50 (Mus musculus [1]): 0.74 mg/kg; AD50 (Mus musculus [7]): >5 mg/kg
CC1CN(C)CCC1c1cccc(O)c1 (configuration not stated) | – | – | – | – | – | Activity [8]: inactive
CC1CN(CCCc2ccccc2)CCC1c1cccc(O)c1 (configuration not stated) | – | – | – | inactive | inactive | –
CN1CCC(C)(c2cccc(O)c2)CC1 | – | – | – | – | – | ED50 [9]: 8.3 µM; Emax [10]: 64%; ED50 (Mus musculus [1]; Mus musculus): 3.4 mg/kg
Oc1cccc(C2CCN(CCCc3ccccc3)CC2)c1 | – | – | – | inactive | inactive | Ratio Ke (Homo sapiens [11]): 72; Ratio Ke (Homo sapiens [12]): 13
CN1CCC(c2cccc(O)c2)CC1 | inactive | inactive | inactive | – | inactive | Activity [8]: inactive
C[C@H]1CN(C)CCN1c1cccc(O)c1 | inactive | inactive | inactive | – | – | Activity [8]: inactive
